Laboratory results: ChEMBL document CHEMBL1157948, “Triterpenoids from the resin of Styrax tonkinensis and their antiproliferative and differentiation effects in human leukemia HL-60 cells” (2006)

Tests used:
Format in all cases: functional
[1] = test system: HL-60; experiment: Growth inhibition of human HL60 cells after 3 days by trypan blue method
How it was run: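 HL-60 cells grown in RPMI-1640 with 10% heat-inactivated FBS, 1 mM L-glutamine, penicillin/streptomycin. Log-phase cells seeded at 1 × 10⁵ cells/mL and exposed to a range of concentrations for 3 days, in triplicate. Total cells counted on a hemocytometer, with trypan blue marking nonviable cells. Growth inhibition taken relative to untreated control; IG₅₀ from regression of concentration-response data; mean ± SE of three independent experiments.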

[2] = test system: HL-60; experiment: Induction of cell differentiation of human HL60 cells after 3 days by NBT reduction method; parameters: concentration or dose not given beside the values
How it was run: (§1)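 HL-60 cells in RPMI-1640 with 10% heat-inactivated FBS, seeded at 1 × 10⁵ cells/mL in log phase and treated 3 days at nontoxic concentrations. Differentiation scored by NBT reduction as percentage of NBT-positive cells among 200 counted; mean ± SE of three independent experiments.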

[3] = test system: HL-60; experiment: Induction of cell differentiation of human HL60 cells at 100 uM after 3 days by NBT reduction method; how it was run: as §1

SMILES | IG50 [1] | Activity [2] | Activity [3]
CC1(C)CC[C@]2(C(=O)O)CC[C@]3(C)C(=CC[C@@H]4[C@@]5(C)CCC(=O)C(C)(C)[C@@H]5[C@H](O)C[C@]43C)[C@@H]2C1 | 14.2 µM | <10% | –
CC1(C)CC[C@]2(C(=O)O)CC[C@]3(C)C(=CC[C@@H]4[C@@]5(C)CCC(=O)C(C)(C)[C@@H]5CC[C@]43C)[C@@H]2[C@@H]1O | 41 µM | <10% | –
CC1(C)CC[C@]2(C(=O)O)CC[C@]3(C)C(=CC(=O)[C@@H]4[C@@]5(C)CC[C@H](O)C(C)(C)[C@@H]5[C@H](O)C[C@]43C)[C@@H]2C1 | 99.4 µM | – | 44%
CC1(C)CC[C@]23CC[C@]4(C)[C@@H](C(=O)C[C@@H]5[C@@]6(C)CC[C@H](O)C(C)(C)[C@@H]6CC[C@]54C)[C@@H]2[C@H]1OC3=O | 51.2 µM | <10% | –
CC1(C)CC[C@@]23CC[C@]4(C)[C@@](OC2=O)([C@@H]3C1)[C@H]1O[C@H]1[C@@H]1[C@@]2(C)CCC(=O)C(C)(C)[C@@H]2[C@H](O)C[C@]14C | 41.8 µM | <10% | –
CC1(C)CC[C@@]23CC[C@]4(C)[C@@](OC2=O)([C@@H]3C1)[C@H]1O[C@H]1[C@@H]1[C@@]2(C)CC[C@H](O)C(C)(C)[C@@H]2[C@H](O)C[C@]14C | 27.5 µM | <10% | –
CC1(C)CC[C@]2(C(=O)O)CC[C@]3(C)C(=CC[C@@H]4[C@@]5(C)CC[C@H](O)C(C)(C)[C@@H]5CC[C@]43C)[C@@H]2C1 [OLEANOLIC_ACID] | 8.9 µM | <10% | –
CC1(C)CC[C@]2(C(=O)O)CC[C@]3(C)C(=CC[C@@H]4[C@@]5(C)CC[C@H](O)C(C)(C)[C@@H]5CC[C@]43C)[C@@H]2[C@@H]1O [SIARESINOLIC ACID] | 29 µM | <10% | –
CC1(C)CC[C@]2(C(=O)O)CC[C@]3(C)C(=CC[C@@H]4[C@@]5(C)CC[C@H](O)C(C)(C)[C@@H]5[C@H](O)C[C@]43C)[C@@H]2C1 [SUMARESINOLIC ACID] | 30.2 µM | <10% | –
